Assay results from ChEMBL document CHEMBL4400543, “Identification and Characterization of AES-135, a Hydroxamic Acid-Based HDAC Inhibitor That Prolongs Survival in an Orthotopic Mouse Model of Pancreatic Cancer” (J Med Chem, 2019).
Activity calls are given as the source filed them.

Legend:
[1] = test system: Pa03C; test: Cytotoxicity against human Pa03C cells assessed as reduction in tumor spheroid intensity after 72 hrs by Alamar Blue assay; format: functional, cell-based
Outline: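 3D spheroids of patient-derived PDAC cells (tomato red) alone or with CAF19 cells, plus CAF cultures. Imaging read-outs: area is the μ2 of objects above a tomato red intensity threshold; intensity is summed red or green pixel fluorescence after background removal. n = 3–5.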

[2] = Bioavailability in NSG mouse at 20 mg/kg, ip administered as single dose by HPLC-MS/MS analysis; format: ADME, organism-based; details: in vivo
[3] = Antitumor activity against mouse KPC cells allografted in immunocompetent C57BI/6 mouse assessed as mean survival time at 50 mg/kg, ip administered daily for 5 days per week for 1 month starting on day 7 post implantation (reference value: 29.5 days); format: functional
[4] = target: Histone deacetylase 3 (Homo sapiens, UniProt O15379); test: Inhibition of recombinant human HDAC3 expressed in SF9 baculoviral system using FAM-labeled acetylated peptide as substrate by EMSA
Outline: (§1)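 Full-length recombinant human enzyme from an Sf9 baculovirus system, in 100 mM HEPES pH 7.5 with 25 mM KCl, 0.1% BSA, 0.01% Triton X-100 and 1% DMSO. Final enzyme was 0.5 nM for HDAC3, 60 nM for HDAC6 and 5.0 nM for HDAC8. FAM-acetylated peptide was 1 μM. The read-out was product/(substrate+product) by microfluidic mobility shift, with inhibition set against DMSO and no-enzyme controls (quadruplicate). Compounds were tested at 12 threefold-spaced concentrations, and IC50 came from a four-parameter sigmoid fit.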

[5] = test system: MDA-MB-231; test: Cytotoxicity against human MDA-MB-231 cells after 72 hrs by CellTiter-Blue assay; format: functional, cell-based; details: MDA-MB-231, 72 h
Outline: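 MDA-MB-231 cells in DMEM with 10% FBS, 10 000 cells/well, treated after 24 h. Twofold dilutions from 50.0 μM, in triplicate, 0.5% DMSO vehicle. 72 h at 37 °C. CellTiter-Blue fluorescence read at 560/590 nm. IC50 by nonlinear regression.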

[6] = test system: Panc1005; test: Cytotoxicity against human Panc 10.05 monolayer cells assessed as reduction in tumor spheroid intensity after 72 hrs by Alamar Blue assay; format: functional, cell-based; details: Panc1005, 72 h
Outline: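 Monolayer proliferation of STR-authenticated, mycoplasma-checked patient-derived PDAC lines and mouse KPC cells. Plated at 2000 cells/well, treated 72 h, read by alamarBlue. At least triplicate, n = 3–5.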

[7] = target: T1, Histone deacetylase 8 (Homo sapiens, UniProt Q9BY41); test: Inhibition of recombinant human HDAC8 expressed in SF9 baculoviral system using FAM-labeled acetylated peptide as substrate by EMSA; outline: as §1
T1 sequence (Q9BY41 whole entry): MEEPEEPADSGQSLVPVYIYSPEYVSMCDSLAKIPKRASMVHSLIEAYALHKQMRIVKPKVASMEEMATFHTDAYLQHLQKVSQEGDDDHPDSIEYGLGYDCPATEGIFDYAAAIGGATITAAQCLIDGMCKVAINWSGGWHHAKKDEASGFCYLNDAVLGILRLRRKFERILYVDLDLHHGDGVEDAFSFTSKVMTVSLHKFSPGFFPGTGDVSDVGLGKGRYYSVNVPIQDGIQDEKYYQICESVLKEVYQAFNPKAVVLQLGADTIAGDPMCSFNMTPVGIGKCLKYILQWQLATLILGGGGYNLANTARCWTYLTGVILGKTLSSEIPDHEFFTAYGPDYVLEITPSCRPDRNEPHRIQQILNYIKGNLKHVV

[8] = target: T2, Histone deacetylase 11 (Homo sapiens, UniProt Q96DB2); test: Inhibition of recombinant human HDAC11 expressed in SF9 baculoviral system using FAM-labeled acetylated peptide as substrate by EMSA
T2 sequence (Q96DB2 whole entry): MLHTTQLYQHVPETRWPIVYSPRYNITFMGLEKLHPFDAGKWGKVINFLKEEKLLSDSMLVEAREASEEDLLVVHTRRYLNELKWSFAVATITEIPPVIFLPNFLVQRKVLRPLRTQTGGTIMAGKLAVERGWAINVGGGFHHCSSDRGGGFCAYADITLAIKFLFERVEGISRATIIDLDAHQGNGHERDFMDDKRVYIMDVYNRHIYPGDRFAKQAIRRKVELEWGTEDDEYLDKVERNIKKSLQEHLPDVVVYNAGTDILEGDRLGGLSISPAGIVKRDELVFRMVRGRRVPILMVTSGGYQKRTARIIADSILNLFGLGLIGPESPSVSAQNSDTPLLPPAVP
Outline: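 Full-length human HDAC11 (Sf9-expressed), 10 nM final, in 100 mM HEPES pH 7.5, 25 mM KCl, 0.1% BSA, 0.01% Triton X-100, 1% DMSO. FAM-acetylated peptide substrate at 100 μM, mobility-shift read-out. Product/(substrate + product) converted to % inhibition. IC50 from a four-parameter fit; dose-response spans 12 threefold dilutions from 30.0 μM.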

[9] = target: Signal transducer and activator of transcription 3 (Homo sapiens) (UniProt P40763); test: Inhibition of STAT3 phosphorylation at Y705 residue in human BTSC 143EF cells at 1 to 10 uM after 24 hrs by Western blot method; format: cell-based
Outline: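 BTSCs dissociated to single cells and treated with drug or DMSO. Lysed in RIPA buffer with protease inhibitors. 20 μg lysate run on SDS-PAGE and transferred to nitrocellulose. Blocked in 5% milk, primary antibody overnight at 4 °C, then HRP secondary for 1 h.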

Sequence of Histone deacetylase 3 (O15379 whole entry): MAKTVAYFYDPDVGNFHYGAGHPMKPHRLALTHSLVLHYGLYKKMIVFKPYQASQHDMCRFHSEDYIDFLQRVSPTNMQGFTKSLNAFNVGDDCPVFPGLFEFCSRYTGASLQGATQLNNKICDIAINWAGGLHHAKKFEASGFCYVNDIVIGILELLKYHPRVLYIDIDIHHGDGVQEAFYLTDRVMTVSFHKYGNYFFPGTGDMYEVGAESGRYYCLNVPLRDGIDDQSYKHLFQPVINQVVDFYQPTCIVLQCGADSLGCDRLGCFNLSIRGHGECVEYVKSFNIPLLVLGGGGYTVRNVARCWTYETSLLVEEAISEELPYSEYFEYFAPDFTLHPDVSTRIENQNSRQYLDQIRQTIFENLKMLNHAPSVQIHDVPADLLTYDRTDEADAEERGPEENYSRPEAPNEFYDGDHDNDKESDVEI
Sequence of Signal transducer and activator of transcription 3 (Homo sapiens) (P40763 whole entry): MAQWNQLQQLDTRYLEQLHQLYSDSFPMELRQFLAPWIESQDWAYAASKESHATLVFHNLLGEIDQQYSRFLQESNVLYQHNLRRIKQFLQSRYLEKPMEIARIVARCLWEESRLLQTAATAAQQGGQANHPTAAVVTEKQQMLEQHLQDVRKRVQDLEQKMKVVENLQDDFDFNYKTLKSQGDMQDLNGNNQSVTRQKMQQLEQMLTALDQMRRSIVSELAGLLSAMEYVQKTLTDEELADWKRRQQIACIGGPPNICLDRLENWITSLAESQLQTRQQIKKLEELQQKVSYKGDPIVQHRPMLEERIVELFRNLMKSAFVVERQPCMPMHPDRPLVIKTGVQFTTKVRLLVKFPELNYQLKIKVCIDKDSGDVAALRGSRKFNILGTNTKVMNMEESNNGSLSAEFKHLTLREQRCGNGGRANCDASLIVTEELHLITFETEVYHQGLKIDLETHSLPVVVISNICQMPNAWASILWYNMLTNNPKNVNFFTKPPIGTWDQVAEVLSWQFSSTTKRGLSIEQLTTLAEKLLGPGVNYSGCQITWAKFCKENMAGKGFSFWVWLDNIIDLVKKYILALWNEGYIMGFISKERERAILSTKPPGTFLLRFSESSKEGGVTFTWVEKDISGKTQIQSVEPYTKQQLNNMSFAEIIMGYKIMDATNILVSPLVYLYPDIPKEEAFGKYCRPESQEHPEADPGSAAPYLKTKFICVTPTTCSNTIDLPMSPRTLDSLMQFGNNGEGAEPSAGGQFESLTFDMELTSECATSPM

**Q.** What does the source list for CC(C)(C)c1ccc(CN(C(=O)CN(Cc2c(F)c(F)c(F)c(F)c2F)S(=O)(=O)c2ccc(F)cc2)c2ccc(C(=O)NO)cc2)cc1?
**A.** IC50 [1]: 1330 nM; bioavailability [2]: 100%; MST [3]: 36.5 days; IC50 [4]: 654 nM; IC50 [5]: 2720 nM; IC50 [6]: 3900 nM; IC50 [7]: > 1000 nM; IC50 [8]: 636 nM; inhibition [9]: inactive
